Screening data as filed in PubChem.
Compounds with a hit are over-represented: about 2.1% of the library has one in this group of screens.
ARNT-TACC3 inh: disrupts binding between human ARNT and TACC3. AID 623870. AlphaScreen His-ARNT PAS-B/GST-TACC3 binding, luminescence; TACC3 fragment carries E629A point mutation. Q9Y6A5. inhibition, % at 9.99 µM. hit rate 0.66% among 390,000;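 active = mean inhibition of replicates at least 50% and at least half of replicates each reaching 50%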;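 note: 0% = complete ARNT plus TACC3 wells and 100% = ARNT alone without TACC3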
SUMO Mot1 rescue: blocks SUMOylation pathway, rescuing yeast Mot1-301 growth. S. cerevisiae Mot1-301 growth rescue, ATP luminescence, 38.5C; percent above DMSO median, 100 means doubled. growth rescue, % at 18.8 µM. hit rate 1% among 320,000. AID 2716;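 active = every valid replicate shows activation above 250% relative to neutral control wells; inactive = the rest, any valid replicate at or below 250%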;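 note: OY570 slx delta 5 strain wells were the positive control but not used for scaling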
Efflux pump inh: inhibitors of Candida antifungal efflux pumps expressed in yeast. S. cerevisiae Candida pump triplex, Nile Red efflux. inhibition, % at 10 µM. hit rate 0.44% among 330,000. AID 485275;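 active = plate passing quality check with inhibition over a set limit, or well fluorescence over plate mean plus 4 SD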;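 note: Nile Red retained in pooled yeast measured as flow cytometry median fluorescence; 0% = buffer negative control and 100% = Enniatin B positive control; higher means more Nile Red kept so more efflux inhibition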
cardiac RTF act: cardiac RTF calcium sensitization; P19429+P45379; IANBD-labeled TnC RTF fluorescence at EC20 calcium; 0% EC20 calcium, 100% full calcium; activation, % at 7.2 µM; hit rate 0.24% among 340,000; AID 493008;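 active = activation above the mean over all tested compounds plus 3 SD, cut at about 30% in these data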;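 note: rise in fluorescence read as greater calcium sensitivity of cardiac thin filaments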
Cardiac RTF inh: cardiac RTF calcium desensitization. hit rate 0.12% among 340,000. IANBD-labeled cardiac RTF, Ca2+ fluorescence. P19429+P45379. inhibition, % at 7.15 µM;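 active = inhibition above the mean inhibition of all tested compounds plus 3 SD, cut at about 17% in these data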;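 note: assay run at fixed EC70 calcium of 1.6 mM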
UCH37 DUB inh: inhibitors of human deubiquitinating enzyme UCH37; purified proteasome/UCH37, Ub-AMC cleavage fluorescence; inhibition, % (no concentration beside the values); hit rate 0.33% among 330,000;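 active = mean inhibition over replicate wells above about 20%, limit read from the data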;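 note: 0% = compound-free wells with enzyme and 100% = wells lacking proteasome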
Target sequence (Q9Y5K5 whole entry, looked up): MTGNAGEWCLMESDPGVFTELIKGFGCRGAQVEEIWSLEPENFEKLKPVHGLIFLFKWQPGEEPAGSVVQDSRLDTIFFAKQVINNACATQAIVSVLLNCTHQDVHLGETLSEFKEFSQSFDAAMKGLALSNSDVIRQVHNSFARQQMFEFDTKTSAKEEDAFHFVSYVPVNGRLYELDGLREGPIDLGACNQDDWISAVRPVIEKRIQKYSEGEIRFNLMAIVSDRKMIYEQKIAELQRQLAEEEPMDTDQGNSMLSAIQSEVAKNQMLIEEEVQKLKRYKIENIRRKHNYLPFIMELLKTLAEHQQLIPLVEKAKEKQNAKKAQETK
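Assay system: Proteasome-bound UCH37. Buffer or medium: pH 7.4 Tris-HCl (50 mM) with ovalbumin, ATP-MgCl2, DTT. Incubation: 30 min preincubation with enzyme, 25 min cleavage at room temperature. Measured by: fluorescence, ex 355 nm, em 460 nm. Read-out basis: percent inhibition. Control set: wells without proteasome as full block, compound-free enzyme plus substrate as uninhibited.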
The depositor's hits bear a star.

For COC(=O)c1sccc1NC(=O)c1ccc(OC)cc1OC the results were ARNT-TACC3 inh -3, SUMO Mot1 rescue 420*, Efflux pump inh 0, cardiac RTF act 6, Cardiac RTF inh 1 and UCH37 DUB inh -1.
For CCN(CC)c1ccc(C=NN=C(N)N)c(O)c1 the results were UCH37 DUB inh -20.
Screening CCN1C(=O)[C@H]2[C@@H](c3ccc(-c4ccc(OC)cc4)cc3)N3CCCC[C@@]3(C(=O)OC)[C@H]2C1=O returned ARNT-TACC3 inh 8, SUMO Mot1 rescue 788*, Efflux pump inh 0, cardiac RTF act 4, Cardiac RTF inh 1 and UCH37 DUB inh 1.
CCCCC(=O)NN=C(C)CC(=O)Nc1ccccc1Br was read as UCH37 DUB inh 3.
COc1cc(C=NN(C)S(=O)(=O)c2ccc(C)cc2)cc([N+](=O)[O-])c1O was read as UCH37 DUB inh 10.
`CCNc1nc(NCC)nc(NN=Cc2ccc([N+](=O)[O-])o2)n1` gave UCH37 DUB inh 8.
`Cc1ccc(C=N/N=C2/NC(=O)C(CC(=O)Nc3ccccc3)S2)o1` (stereo not drawn) gave UCH37 DUB inh 5.
`CCOc1ccc(C(C)(C)C)cc1S(=O)(=O)n1nc(C)cc1C` gave ARNT-TACC3 inh -1, SUMO Mot1 rescue 56, Efflux pump inh 0, cardiac RTF act 2, Cardiac RTF inh -2 and UCH37 DUB inh 6.
Screening O=C(Nc1nnc(C2CC2)o1)c1ccc(S(=O)(=O)N2CCCc3ccccc32)cc1 returned ARNT-TACC3 inh 48*, SUMO Mot1 rescue -30, Efflux pump inh 0, cardiac RTF act -1, Cardiac RTF inh -10 and UCH37 DUB inh 1.
CC1CCCCN1S(=O)(=O)c1ccc(C(=O)Nc2nnc(C3CC3)o2)cc1 (stereo not drawn) was read as ARNT-TACC3 inh 46*, SUMO Mot1 rescue 5, Efflux pump inh 0, cardiac RTF act 8, Cardiac RTF inh -2 and UCH37 DUB inh -2.
Screening Cc1ccc(-c2ccc(/C=C(\C#N)C(=O)Nc3cc(C)nn3-c3ccccc3)o2)cc1 returned SUMO Mot1 rescue 3 and Efflux pump inh 1.5*.
Screening COc1ccc(C=NNC(=O)c2c(C)nc3ccc(Br)cn23)cc1 returned UCH37 DUB inh -46.
Screening S=C1Cc2ccccc2N1 returned ARNT-TACC3 inh 33, cardiac RTF act -5, Cardiac RTF inh 7 and UCH37 DUB inh 81*.
For Cc1cc(NC(=O)NCc2ccccc2)c(=O)n(Cc2ccc(F)cc2)c1 the results were ARNT-TACC3 inh 48*, SUMO Mot1 rescue -21, Efflux pump inh 0, cardiac RTF act -4, Cardiac RTF inh 2 and UCH37 DUB inh -53.
Cc1ccccc1OCC(=O)NN=Cc1ccc2c(c1)OCCO2 was read as UCH37 DUB inh 7.
Screening CC(C)(O)C(=O)N=Nc1c(O)[nH]c2ccccc12 returned ARNT-TACC3 inh -1, SUMO Mot1 rescue 0, Efflux pump inh 0, cardiac RTF act -1, Cardiac RTF inh -3 and UCH37 DUB inh 7.
For C/C(C=NNC(=O)c1cnccn1)=C/c1ccccc1 the results were UCH37 DUB inh 12.
CC(ON=Cc1ccccc1OC(F)F)C(=O)Nc1cccc(S(=O)(=O)N2CCOCC2)c1 (stereo not drawn) was read as UCH37 DUB inh -1.
Screening COc1ccc(C(=O)N/N=C/c2cccc3cccnc23)cc1 returned ARNT-TACC3 inh 88*, Efflux pump inh 0, cardiac RTF act 3 and Cardiac RTF inh 2.
`O=C(N/N=C/c1ccccn1)c1cccc(S(=O)(=O)Nc2ccccc2Cl)c1` gave ARNT-TACC3 inh 65*, SUMO Mot1 rescue 164, Efflux pump inh 0, cardiac RTF act -2 and Cardiac RTF inh 2.
O=C(Cn1nc(-c2ccccc2)c2ccccc2c1=O)Nc1ccc(O)cc1 was read as ARNT-TACC3 inh -8, SUMO Mot1 rescue 3, Efflux pump inh 0, cardiac RTF act 3, Cardiac RTF inh 0 and UCH37 DUB inh 3.
For Cc1ccc(C=Nn2c(-c3ccccc3)n[nH]c2=S)cc1 the results were UCH37 DUB inh 1.
`C/C(C=NNC(=O)c1ccc2nc(C)[nH]c2c1)=C\c1ccccc1` gave UCH37 DUB inh 7.
For CO[C@@H]1CN(C)C(=O)c2cc(NS(=O)(=O)CC(F)(F)F)ccc2OC[C@@H](C)N(C(=O)c2ccc3c(c2)OCO3)C[C@H]1C the results were ARNT-TACC3 inh -3.
`C/C(C=Nn1c(-c2cc(C)[nH]n2)n[nH]c1=S)=C\c1ccccc1` gave UCH37 DUB inh 6.
For CC(C)=CC(=O)N1CCC(N2CCC(C(=O)N3CCOCC3)CC2)CC1 the results were ARNT-TACC3 inh 17, SUMO Mot1 rescue 0, Efflux pump inh 0, cardiac RTF act 5, Cardiac RTF inh -9 and UCH37 DUB inh 1.
`CN(C)c1ccc(N=c2sc3ccccc3n2C)cc1` gave ARNT-TACC3 inh 72*, SUMO Mot1 rescue 129, Efflux pump inh 0, cardiac RTF act 5, Cardiac RTF inh -1 and UCH37 DUB inh 3.
For O=c1cnnc(N/N=C/c2cccs2)[nH]1 the results were ARNT-TACC3 inh 62*, Efflux pump inh 0, cardiac RTF act -7 and Cardiac RTF inh 0.
`COc1cc(C(C)=NNC(=O)CSc2nncn2C)ccc1OCc1ccccc1Cl` gave UCH37 DUB inh 2.
For CCOC(=O)c1c(NC(=O)c2ccc(-n3cnnn3)cc2)sc2c1CCCC2 the results were ARNT-TACC3 inh -1, cardiac RTF act 0, Cardiac RTF inh 1 and UCH37 DUB inh -54.
`CC(=O)Nc1ccc(N2C(=O)c3cccc4c(O)ccc(c34)C2=O)cc1` gave ARNT-TACC3 inh -7, SUMO Mot1 rescue -1, Efflux pump inh 2, cardiac RTF act 609*, Cardiac RTF inh inactive and UCH37 DUB inh 17.
`S=c1[nH]nc(-c2ccccn2)n1/N=C/c1cccc(Cl)c1` gave ARNT-TACC3 inh 61*, SUMO Mot1 rescue -23, Efflux pump inh 0, cardiac RTF act 2 and Cardiac RTF inh -1.
For O=C(CSc1nc2ccccc2[nH]1)NN=Cc1ccncc1 the results were UCH37 DUB inh 4.
For CCOc1ccc(NC(=O)CSc2ccc(-c3ccccn3)nn2)cc1 the results were ARNT-TACC3 inh 26*, SUMO Mot1 rescue 8, Efflux pump inh 0, cardiac RTF act 6, Cardiac RTF inh -10 and UCH37 DUB inh 0.
